Measured values published in ChEMBL document CHEMBL3124801, “Structure-based optimization of tyrosine kinase inhibitor CLM3. Design, synthesis, functional evaluation, and molecular modeling studies” (J Med Chem, 2014).

How the values were obtained:
[1] = biological target: Proto-oncogene tyrosine-protein kinase receptor Ret (Homo sapiens) (UniProt P07949); experiment: Inhibition of recombinant human RET at 100 uM incubated for 5 mins with substrate prior to protein addition by fluorescence assay relative to control
Chain of Proto-oncogene tyrosine-protein kinase receptor Ret (Homo sapiens) (P07949 whole entry): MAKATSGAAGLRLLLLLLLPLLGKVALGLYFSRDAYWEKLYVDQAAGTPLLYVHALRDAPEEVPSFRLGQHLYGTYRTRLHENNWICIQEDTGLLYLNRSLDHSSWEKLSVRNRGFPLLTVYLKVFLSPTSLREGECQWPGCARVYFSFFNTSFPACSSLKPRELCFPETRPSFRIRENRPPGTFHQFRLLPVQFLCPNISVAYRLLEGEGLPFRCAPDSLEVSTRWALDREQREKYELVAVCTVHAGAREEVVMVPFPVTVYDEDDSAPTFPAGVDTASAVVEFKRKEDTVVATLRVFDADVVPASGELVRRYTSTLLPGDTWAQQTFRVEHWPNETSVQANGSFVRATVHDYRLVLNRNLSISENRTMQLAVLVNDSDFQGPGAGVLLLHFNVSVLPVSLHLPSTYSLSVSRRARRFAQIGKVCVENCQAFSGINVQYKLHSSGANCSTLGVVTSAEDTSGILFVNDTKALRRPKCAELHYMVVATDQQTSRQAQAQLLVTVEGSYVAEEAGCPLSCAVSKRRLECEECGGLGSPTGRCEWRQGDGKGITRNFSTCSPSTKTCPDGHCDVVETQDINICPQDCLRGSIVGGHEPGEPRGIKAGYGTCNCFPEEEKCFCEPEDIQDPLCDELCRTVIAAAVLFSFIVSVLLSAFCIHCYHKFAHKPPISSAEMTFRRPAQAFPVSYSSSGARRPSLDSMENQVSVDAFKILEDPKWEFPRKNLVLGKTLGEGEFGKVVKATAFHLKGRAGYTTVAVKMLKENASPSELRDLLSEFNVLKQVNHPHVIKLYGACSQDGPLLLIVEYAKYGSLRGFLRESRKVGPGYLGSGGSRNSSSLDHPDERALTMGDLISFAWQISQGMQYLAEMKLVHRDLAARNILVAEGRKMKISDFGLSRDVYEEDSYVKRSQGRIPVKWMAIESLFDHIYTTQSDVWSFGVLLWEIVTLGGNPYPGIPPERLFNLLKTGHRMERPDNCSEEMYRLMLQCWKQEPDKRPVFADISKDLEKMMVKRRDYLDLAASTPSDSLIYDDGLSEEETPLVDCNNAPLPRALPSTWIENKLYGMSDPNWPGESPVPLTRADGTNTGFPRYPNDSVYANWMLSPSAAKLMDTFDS
Outline: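 Human recombinant RET was assayed with Omnia Tyr peptide 7 substrate at 30 °C, from 1 mM ATP and 1 mM DTT stocks, with DMSO ≤1% final. Mix plus inhibitor was preincubated 5 min before kinase was added to start the reaction. Fluorescence (ex 360/em 485 nm) was followed over time, and activity was taken from a linear fit of intensity versus time. Compounds were screened at 100 μM.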

[2] = test system: TT; experiment: Antiproliferative activity against human TT cells after 72 hrs by cell counter
[3] = test system: HUVEC; experiment: Antiproliferative activity against HUVEC after 72 hrs by cell counter; conditions: Homo sapiens
[4] = Antiproliferative activity against HMVEC-d cells after 72 hrs; conditions: Homo sapiens
[5] = test system: 8305C; experiment: cells; conditions: Homo sapiens, 72 h
[6] = test system: TT; experiment: Antiproliferative activity against human TT cells
[7] = Antiproliferative activity against HNDF after 72 hrs by cell counter; conditions: Homo sapiens

inhibition [1] [%] | SMILES | IC50 [2] [µM] | IC50 [3] [µM] | other results
57 | O=[N+]([O-])c1ccc(S(=O)(=O)Nc2cccc(CNc3ncnc4c3cnn4CCc3ccccc3)c2)cc1 |  |  | 
 | O=C(Nc1ccc(Br)cc1)Nc1cccc(CNc2ncnc3c2cnn3CCc2ccccc2)c1 | 9.86 | 18.6 | 
48 | C[C@@H](Nc1ncnc2c1cnn2CCc1ccccc1)c1ccccc1 |  |  | IC50 [4]: 0.0004 µM; IC50 [5]: 9.2 µM; IC50 [6]: 26.9 µM
 | O=S(=O)(Cc1ccccc1)Nc1cccc(CNc2ncnc3c2cnn3CCc2ccccc2)c1 | 5.97 | 50.7 | IC50 [7]: 23.6 µM
 | O=C(Nc1ccccc1)Nc1cccc(CNc2ncnc3c2cnn3CCc2ccccc2)c1 | 8.42 | 13.4 | 
 | O=C(Nc1cccc(CNc2ncnc3c2cnn3CCc2ccccc2)c1)c1ccc([N+](=O)[O-])cc1 | 6.13 | 16.6 | IC50 [7]: 22 µM
8 | COc1ccc(S(=O)(=O)Nc2cccc(CNc3ncnc4c3cnn4CCc3ccccc3)c2)cc1OC |  |  | 
 | O=C(Nc1cccc(CNc2ncnc3c2cnn3CCc2ccccc2)c1)c1ccc(F)cc1 | 13.6 | 15.9 | 
37 | O=C(Nc1ccc([N+](=O)[O-])cc1)Nc1cccc(CNc2ncnc3c2cnn3CCc2ccccc2)c1 |  |  | 
 | O=C(Nc1cccc(CNc2ncnc3c2cnn3CCc2ccccc2)c1)c1ccccc1 | 13.8 | 15.3 | 
 | O=C(Nc1cccc(CNc2ncnc3c2cnn3CCc2ccccc2)c1)c1ccc(Br)cc1 | 13.5 | 9.83 | 
 | O=S(=O)(Nc1cccc(CNc2ncnc3c2cnn3CCc2ccccc2)c1)c1ccccc1 | 8.08 | 22.6 | 
